Experimental data from different studies.
Each line is one published result; the experiments were not run side by side.

`Nc1ccc(/C=C/C(=O)NCc2cc3cc(-c4ccc(C(=O)N5CCC(F)(F)CC5)cc4)cc(-c4ccc(F)cc4)c3o2)cn1` gave a half-life of 275 min (rat; plasma; oral; 3 mg/kg).
`O=C(C=Cc1ccccc1)Nc1cc(-c2ccnc(N3CCC(O)CC3)c2)ccn1` gave a half-life of 28.8 min (female Sprague-Dawley rat; plasma; oral; 50 mg/kg).
For `O=c1cc(-c2ccc(O)c(O)c2)oc2cc(O)cc(O)c12`, the half-life was 132 min (male Sprague-Dawley rat; plasma; oral; 30 mg/kg).
The half-life of `CC1(CN)CCN(c2cnc3c(Sc4ccncc4Cl)n[nH]c3n2)CC1` is reported as 56.1 min (male Sprague-Dawley rat; plasma; intravenous; 2 mg/kg).
With `O=C1CC[C@H](N2Cc3cc(N4CCN(CC5CCN(c6ccc([C@@H]7c8ccc(O)cc8CC[C@@H]7c7ccccc7)cc6)CC5)CC4)ccc3C2=O)C(=O)N1` the half-life was 383 min (female Sprague-Dawley rat; plasma; oral; 20 mg/kg; fed).
For `N#C[C@@]12C[C@@H]1[C@@H](n1cnc3c(N[C@@H](C4CCC4)C4CC4)nc(I)nc31)[C@H](O)[C@@H]2O`, the half-life was 258 min (male Wistar rat; plasma; oral; 3 mg/kg).
With `CC(=Nc1ccc(N=Cc2cnccn2)cc1)N(C)C` the half-life was 467 min (male Sprague-Dawley rat; plasma; oral; 200 mg/kg).
`COc1ccc2cc3n(c(=O)c2c1OC)CCc1cc2c(cc1-3)OCO2` gave a half-life of 94 min (male Sprague-Dawley rat; blood; oral; 50 mg/kg).
With `C/C(=N\c1ccc(O)cc1)c1cc2ccccc2n1C` the half-life was about 270 min (male Sprague-Dawley rat; plasma; intravenous; 5 mg/kg; single dose).
